Values joined by “and” are separate entries in the source; they are usually repeats but may differ in a detail not shown here. Identical values can stand only once.
System: HL-60
Assay: Ability to inhibit human leukemic HL-60 cell growth in culture
Format: functional, cell-based
In short: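 HL-60 cells seeded at 1.5 × 10^5/mL in RPMI 1640 and exposed to compound at 0.0025–0.05 mg/mL (in 0.1% DMSO). Incubation was 72 h at 37 °C under humidified 5% CO2. Viable cells were counted by trypan blue exclusion on a hemocytometer. IC50 was the median-effect concentration, taken from a median-effect plot of fractional inhibition over three to five dose-effect levels.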

SMILES | IC50 (Homo sapiens, HL-60) | IC50 (hl-60)
COc1c(OC)c(OC)c2c(c1O)c(=O)c1ccc([N+](=O)[O-])cc1n2C | > 100 µM | –
COc1c(OC)c(OC)c2c(c1O)c(=O)c1cc([N+](=O)[O-])ccc1n2C | > 100 µM | –
COc1c(OC)c(O)c2c(O)c3ccc(O)c(OC)c3nc2c1OC | > 100 µM | –
CNc1ccc2c(=O)c3c(O)c(OC)c(OC)c(OC)c3n(C)c2c1 | 10.6 µM | –
COc1c(OC)c(OC)c2c(c1O)c(=O)c1ccc(N)cc1n2C | 11.6 µM | –
CCN(CC)CCn1c2c(OC)c(O)ccc2c(=O)c2c(O)c(OC)c(OC)c(OC)c21 | 62.2 µM | –
COc1c(OC)c(OC)c2c(c1O)c(=O)c1cccc(OC)c1n2C | 12.8 µM | –
COc1cc2c(c3c1c(=O)c1ccccc1n3C)C=CC(C)(C)O2 [ACRONINE] | 26.2 µM | –
COc1c(OC)c(OC)c2c(c1O)c(=O)c1ccc(O)c(OC)c1n2C [GLYFOLINE] | 2.2 µM | –

Further lines, results first:

IC50 (Homo sapiens, HL-60) | IC50 (hl-60) | SMILES
– | 91.9 µM and 23.7 µM | COc1c(OC)c(OC)c2c(c1OC)c(=O)c1ccc(O)c(OC)c1n2C
23.3 µM | – | COc1ccc2c(=O)c3c(OC)c(OC)c(OC)c(OC)c3n(C)c2c1OC
3.4 µM | – | COc1ccc2c(=O)c3c(O)c(OC)c(OC)c(OC)c3n(C)c2c1OC
44.4 µM | – | COc1c(OC)c(OC)c2c(c1O)c(=O)c1cc(N)ccc1n2C
9.4 µM | – | COc1c(OC)c(OC)c2c(c1O)c(=O)c1ccc(N(C)C)cc1n2C

Reference: ChEMBL document CHEMBL1125488, “Synthesis of the acridone alkaloids glyfoline and congeners. Structure-activity relationship studies of cytotoxic acridones” (J Med Chem, 1992)
